In brackets after ≈: the same amount, converted by molar mass. Activity calls are given as the source filed them. No cut-off for these calls is given here.
Experiments:
[1] = test system: Streptococcus pneumoniae; assay: Reduction of pneumolysin production in Streptococcus pneumoniae NMU112 lysates at 5 ug/mL after 12 hrs by Western blot relative to control; type: functional, organism-based
In short: (§1)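 NMU112 at 5 × 10⁷ CFU/ml in THY cultured with macrolide at 37°C for 12 h, then whole-cell sonicated lysates run on SDS-PAGE and immunoblotted for pneumolysin. Band densitometry as mean % of drug-free culture; two cultures per dose per experiment, three experiments.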

[2] = test system: Streptococcus pneumoniae; assay: Antimicrobial activity against drug-resistant Streptococcus pneumoniae NMU112 infected CBA/J mouse assessed as median survival time at 10 mg/kg, po relative to control; type: functional
In short: (§2)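 Male CBA/J mice, 3-4 weeks old, 28-30 g. Macrolide given by oral gavage in saline for 3 days; RXM, ERY and CLR twice daily at 12-h intervals, AZM once daily. Saline controls. 24 h after the last dose, mice were infected intratracheally with 5 × 10⁴ CFU NMU112 (erm(B)/mef(A)). Kaplan-Meier survival and median survival time, log rank test; 10 mice per group per experiment.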

[3] = test system: Streptococcus pneumoniae; assay: Inhibition of pneumococcal surface protein A production in Streptococcus pneumoniae NMU112 lysates at 10 ug/mL after 12 hrs by Western blot relative to control; type: functional, organism-based
In short: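 Strain NMU112 (5 × 10⁷ CFU/ml in THY) cultured 12 h at 37°C with drug. Sonicated whole-cell lysates run on SDS-PAGE and Western blotted; bands measured by densitometry as % of drug-free culture. Two cultures per dose, three experiments (n = 5–6).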

[4] = test system: Streptococcus pneumoniae; assay: Antimicrobial activity against Streptococcus pneumoniae NMU112 infected in po dosed CBA/J mouse assessed as delaying in development of bacteremia […]; type: functional, organism-based
[5] = test system: Streptococcus pneumoniae; assay: Antimicrobial activity against Streptococcus pneumoniae NMUP45; type: functional
In short: (§3)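 Broth microdilution MIC (NCCLS method) in Mueller-Hinton broth with 3% lysed horse blood; clinical isolates NMU605 (serotype 3) and NMUP45 (serotype 4).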

[6] = test system: Streptococcus pneumoniae; assay: Antimicrobial activity against drug-resistant Streptococcus pneumoniae NMU112 infected CBA/J mouse assessed as median survival time at 20 mg/kg, po relative to control; type: functional; in short: as §2
[7] = test system: Streptococcus pneumoniae; assay: Antimicrobial activity against Streptococcus pneumoniae NMU112; type: functional
In short: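 Broth microdilution MIC per NCCLS in Mueller-Hinton broth with 3% lysed horse blood.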

[8] = test system: Streptococcus pneumoniae; assay: Antimicrobial activity against Streptococcus pneumoniae NMU605; type: functional; in short: as §3
[9] = test system: Streptococcus pneumoniae; assay: Reduction of pneumolysin production in Streptococcus pneumoniae NMU112 lysates at 10 ug/mL after 12 hrs by Western blot relative to control; type: functional, organism-based; in short: as §1

For `CC[C@H]1OC(=O)[C@H](C)[C@@H](O[C@H]2C[C@@](C)(OC)[C@@H](O)[C@H](C)O2)[C@H](C)[C@@H](O[C@@H]2O[C@H](C)C[C@H](N(C)C)[C@H]2O)[C@](C)(O)C[C@@H](C)C(=O)[C@H](C)[C@@H](O)[C@]1(C)O` [ERYTHROMYCIN], the Activity [1] was “Active”, the MST [2] was 5.27 days and the Activity [3] was “Active”. For the same compound, the Activity [4] was “Active”, the MIC [5] was 2 µg/mL (≈ 2.73 µM) and the MST [6] was 6.78 days. The MIC [7] was no less than 256 µg/mL, the MIC [8] was 0.03 µg/mL (≈ 0.0409 µM) and the Activity [9] was “Active”.
